Laboratory results: ChEMBL document CHEMBL1123204, “Nucleosides. 136. Synthesis and antiviral effects of several 1-(2-deoxy-2-fluoro-beta-D-arabinofuranosyl)-5-alkyluracils. Some structure-activity relationships” (J Med Chem, 1986)

Key:
[1] = Theuraptic Index: ratio of ID 50 / ED 90 of compound against HSV 1; format: functional
Outline: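 Index computed as cytotoxic ID50 over antiviral ED90. Antiviral activity was measured against HSV-1 (strain F) by plaque-reduction assay in Vero cells. Cytotoxicity was measured in rapidly dividing Vero cells.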

[2] = system: Vero; test: (§1) Compound was tested for antiviral activity against Herpes simplex virus-1 (Strain F) in vero cells by plaque reduction assay.; format: functional, Chlorocebus sabaeus
[3] = system: Vero; test: (§2) Compound was tested for antiviral activity against Herpes simplex virus-2 (Strain G) in vero cells by plaque reduction assay.; format: functional; settings: Chlorocebus sabaeus, read-out: ED50 (the source's name)
[4] = Theuraptic Index: ratio of ID 50 / ED 90 of compound against HSV 2; format: functional
Outline: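 Index computed as cytotoxic ID50 over antiviral ED90. Antiviral activity was measured against HSV-2 (strain G) by plaque-reduction assay in Vero cells. Cytotoxicity was measured in rapidly dividing Vero cells.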

[5] = system: Vero; test: as §1; format: functional; settings: Chlorocebus sabaeus, read-out: ED50 (the source's name)
[6] = system: Vero; test: as §2; format: functional, Chlorocebus sabaeus

CC(C)c1cn([C@@H]2O[C@H](CO)[C@@H](O)[C@@H]2F)c(=O)[nH]c1=O
TI [1]: > 92 | ED90 [2]: 8.7 µM | EC50 [3]: 13 µM | TI [4]: > 11 | EC50 [5]: 1 µM | ED90 [6]: 72.3 µM

CCC(C)c1cn([C@@H]2O[C@H](CO)[C@@H](O)[C@@H]2F)c(=O)[nH]c1=O (some centres undefined)
ED90 [2]: 305 µM | EC50 [3]: > 400 µM | EC50 [5]: 15.6 µM | ED90 [6]: >400 µM

Cc1cn([C@@H]2O[C@H](CO)[C@@H](O)[C@@H]2F)c(=O)[nH]c1=O [5-METHYL-2'-FLUOROARAURACIL]
TI [1]: 59 | ED90 [2]: 0.047 µM | EC50 [3]: 0.023 µM | TI [4]: 31 | EC50 [5]: 0.018 µM | ED90 [6]: 0.09 µM

CCc1cn([C@@H]2O[C@H](CO)[C@@H](O)[C@@H]2F)c(=O)[nH]c1=O
TI [1]: 6540 | ED90 [2]: 0.26 µM | EC50 [3]: 0.24 µM | TI [4]: 1770 | EC50 [5]: 0.024 µM | ED90 [6]: 0.96 µM

CCCc1cn([C@@H]2O[C@H](CO)[C@@H](O)[C@@H]2F)c(=O)[nH]c1=O
TI [1]: 551 | ED90 [2]: 4.27 µM | EC50 [3]: 0.9 µM | TI [4]: 310 | EC50 [5]: 0.48 µM | ED90 [6]: 7.58 µM

C=CCc1cn([C@@H]2O[C@H](CO)[C@@H](O)[C@@H]2F)c(=O)[nH]c1=O
TI [1]: 73 | ED90 [2]: 21.3 µM | EC50 [3]: 6 µM | TI [4]: 52 | EC50 [5]: 3.3 µM | ED90 [6]: 29.7 µM

CCCCc1cn([C@@H]2O[C@H](CO)[C@@H](O)[C@@H]2F)c(=O)[nH]c1=O
TI [1]: > 11 | ED90 [2]: 76 µM | EC50 [3]: 15.9 µM | TI [4]: > 20 | EC50 [5]: 11.1 µM | ED90 [6]: 40.3 µM

CC(C)Cc1cn([C@@H]2O[C@H](CO)[C@@H](O)[C@@H]2F)c(=O)[nH]c1=O
ED90 [2]: 92.7 µM | EC50 [3]: 113 µM | EC50 [5]: 28.7 µM | ED90 [6]: 422 µM
